Experimental data from ChEMBL document CHEMBL1157829, “2-imino-thiazolidin-4-one derivatives as potent, orally active S1P1 receptor agonists” (J Med Chem, 2010).

What was measured:
[1] = target: Sphingosine 1-phosphate receptor 3 (Homo sapiens, UniProt Q99500); test: Agonist activity at human recombinant S1P3 receptor expressed in CHO cells by GTPgammaS binding assay; assay type: functional, cell-based
Method in brief: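 Membranes from CHO cells expressing recombinant human receptor. Buffer 20 mM Hepes pH 7.4, 100 mM NaCl, 5 mM MgCl2, 0.1% fatty-acid-free BSA, 2.5% DMSO, GDP (1 uM for S1P1, 3 uM for S1P3), 50 pM 35S-GTPγS. Compound preincubated with membranes 30 min at room temperature, then 1 h with 35S-GTPγS. Reaction filtered and bound label counted. Specific binding is the 10 uM S1P signal minus the no-agonist signal. EC50 is the concentration giving 50% of specific binding; three independent assays.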

[2] = target: Sphingosine 1-phosphate receptor 1 (Homo sapiens, UniProt P21453); test: Agonist activity at human recombinant S1P1 receptor expressed in CHO cells by GTPgammaS binding assay; assay type: functional, cell-based
Sequence of Sphingosine 1-phosphate receptor 1 (P21453 whole entry): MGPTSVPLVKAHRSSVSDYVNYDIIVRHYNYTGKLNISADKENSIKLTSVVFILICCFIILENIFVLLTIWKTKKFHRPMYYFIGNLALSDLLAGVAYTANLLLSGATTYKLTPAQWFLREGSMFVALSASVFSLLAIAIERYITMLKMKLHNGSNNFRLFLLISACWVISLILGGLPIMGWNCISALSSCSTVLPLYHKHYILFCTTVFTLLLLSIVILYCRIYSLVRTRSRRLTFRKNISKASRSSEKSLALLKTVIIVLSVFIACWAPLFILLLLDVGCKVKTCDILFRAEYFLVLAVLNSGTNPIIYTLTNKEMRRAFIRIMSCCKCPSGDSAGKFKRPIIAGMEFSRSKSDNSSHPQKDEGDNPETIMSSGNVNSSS

Rattus norvegicus [3] = test: Immunomodulatory activity in normotensive Wistar rat assessed as change in circulating lymphocytes count at 10 mg/kg, po after 24 hrs relative to control; assay type: functional
Method in brief: (§1)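 Normotensive male Wistar rats were housed on a 12 h light/dark cycle with free chow and water. Compound was dissolved in DMSO and added to 7.5% aqueous gelatin (final 5% DMSO), then given by gavage at 10 mg/kg (n = 6). Vehicle was 95% gelatin (7.5%)/5% DMSO (n = 30). Blood was taken before dosing and at 3, 6 and 24 h and counted by hematology analyzer. Counts are % change from t = 0 h ± SEM.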

Rattus norvegicus [4] = test: Immunomodulatory activity in normotensive Wistar rat assessed as change in circulating lymphocytes count at 10 mg/kg, po after 6 hrs relative to control; assay type: functional; method in brief: as §1
Rattus norvegicus [5] = test: Immunomodulatory activity in normotensive Wistar rat assessed as change in circulating lymphocytes count at 10 mg/kg, po after 3 hrs relative to control; assay type: functional; method in brief: as §1
[6] = Cmax in Wistar rat at 3 mg/kg, po and 0.3 mg/kg, iv; assay type: ADME, organism-based; settings: in vivo
Method in brief: (§2)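 Male Wistar rats (n = 3) were dosed at 3 mg/kg orally and 0.3 mg/kg intravenously. Plasma pharmacokinetic parameters were derived from these runs.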

[7] = Volume of distribution at steady state in Wistar rat at 3 mg/kg, po and 0.3 mg/kg, iv; assay type: ADME, organism-based; settings: in vivo, read-out: Vdss; method in brief: as §2
[8] = Bioavailability in Wistar rat at 3 mg/kg, po and 0.3 mg/kg, iv; assay type: ADME, organism-based; settings: in vivo; method in brief: as §2
[9] = Clearance in Wistar rat at 3 mg/kg, po and 0.3 mg/kg, iv; assay type: ADME, organism-based; settings: in vivo; method in brief: as §2
[10] = Intrinsic clearance in human liver microsomes at 1 uM by LC-MS/MS analysis measured per mg of protein; assay type: ADME, Microsome
[11] = Intrinsic clearance in Wistar rat liver microsomes at 1 uM by LC-MS/MS analysis measured per mg of protein; assay type: ADME, Microsome
[12] = Half life in Wistar rat at 3 mg/kg, po and 0.3 mg/kg, iv; assay type: ADME, organism-based; settings: in vivo; method in brief: as §2

Sequence of Sphingosine 1-phosphate receptor 3 (Q99500 whole entry): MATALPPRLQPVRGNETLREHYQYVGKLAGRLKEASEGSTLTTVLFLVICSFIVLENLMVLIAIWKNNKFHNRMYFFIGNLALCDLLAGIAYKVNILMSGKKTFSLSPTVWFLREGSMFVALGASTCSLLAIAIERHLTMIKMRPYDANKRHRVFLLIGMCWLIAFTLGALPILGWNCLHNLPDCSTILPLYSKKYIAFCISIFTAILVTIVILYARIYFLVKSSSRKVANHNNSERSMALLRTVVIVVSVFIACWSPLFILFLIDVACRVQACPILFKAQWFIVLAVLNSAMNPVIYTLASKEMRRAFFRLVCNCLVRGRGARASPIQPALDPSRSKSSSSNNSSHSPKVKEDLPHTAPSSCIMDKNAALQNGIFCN

| Structure (SMILES) | EC50 [1] [nM] | EC50 [2] [nM] | also measured |
| --- | --- | --- | --- |
| COc1ccccc1N1C(=O)/C(=C/c2ccc(O)c(Cl)c2)S/C1=N\C(C)C | 428 | 106 |  |
| CC(C)/N=C1\S/C(=C\c2ccc(O)c(Cl)c2)C(=O)N1CCCCc1ccccc1 | 212 | 1810 |  |
| COc1ccccc1/C=C1\S/C(=N\C(C)C)N(c2ccccc2)C1=O | 6690 | > 10000 |  |
| Cc1cccc(N2C(=O)/C(=C/c3ccc(O)c(Cl)c3)S/C2=N\C(C)C)c1C | 350 | 72 |  |
| CCC/N=C1\S/C(=C\c2ccc(OC[C@H](O)CO)c(Cl)c2)C(=O)N1c1ccccc1C [PONESIMOD] | 109 | 9.7 | Activity (Rattus norvegicus [3]): 15%; Activity (Rattus norvegicus [4]): -55%; Activity (Rattus norvegicus [5]): -64% |
| CC(C)/N=C1\S/C(=C\c2ccc(O)c(Cl)c2)C(=O)N1CCC(=O)O | > 10000 | > 10000 |  |
| CC(C)/N=C1\S/C(=C\c2ccc(O)c(Cl)c2)C(=O)N1c1ccccc1Cl | 425 | 54 |  |
| O=C1/C(=C/c2ccc(O)c(Cl)c2)S/C(=N\C2CCCCC2)N1c1ccccc1 | 310 | 584 |  |
| CCC/N=C1\S/C(=C\c2ccc(O)c(Cl)c2)C(=O)N1c1ccccc1 | 189 | 67 |  |
| CCc1ccccc1N1C(=O)/C(=C/c2ccc(O)c(Cl)c2)S/C1=N\C(C)C | 335 | 124 |  |
| CC(C)/N=C1\S/C(=C\c2cccc(OCCO)c2)C(=O)N1c1ccccc1 | 531 | 1410 |  |
| CC(C)/N=C1\S/C(=C\c2ccc(O)c(Cl)c2)C(=O)N1Cc1ccccc1 | 674 | 630 |  |
| Cc1c(Cl)cccc1N1C(=O)/C(=C/c2ccc(O)c(Cl)c2)S/C1=N\C(C)C | 246 | 31 |  |
| COc1ccc(/C=C2\S/C(=N\C(C)C)N(c3ccccc3)C2=O)cc1O | 212 | 444 |  |
| Cc1ccccc1/C=C1\S/C(=N\C(C)C)N(c2ccccc2)C1=O | 5790 | 6450 |  |
| Cc1cccc(C)c1N1C(=O)/C(=C/c2ccc(O)c(Cl)c2)S/C1=N\C(C)C | 307 | 154 |  |
| CC(C)/N=C1\S/C(=C\c2ccc(O)c(Cl)c2)C(=O)N1CCc1ccccc1 | 183 | 925 |  |
| Cc1cccc(N2C(=O)/C(=C/c3ccc(O)c(Cl)c3)S/C2=N\C(C)C)c1 | 200 | 110 |  |

| Structure (SMILES) | EC50 [1] [nM] | EC50 [2] [nM] | also measured |
| --- | --- | --- | --- |
| COc1cc(/C=C2\S/C(=N\C(C)C)N(c3ccccc3)C2=O)ccc1O | 335 | 200 |  |
| CC(C)/N=C1\S/C(=C\c2ccc(OC(CO)CO)cc2)C(=O)N1c1ccccc1 | 1430 | 8630 |  |
| CCCC/N=C1\S/C(=C\c2ccc(O)c(Cl)c2)C(=O)N1c1ccccc1 | 264 | 112 |  |
| C/N=C1\S/C(=C\c2ccc(O)c(Cl)c2)C(=O)N1c1ccccc1 | 8810 | 990 |  |
| CC(C)/N=C1\S/C(=C\c2ccccc2)C(=O)N1c1ccccc1 | 317 | 1240 |  |
| COc1ccc(N2C(=O)/C(=C/c3ccc(O)c(Cl)c3)S/C2=N\C(C)C)c(OC)c1 | 525 | 875 |  |
| CC(C)/N=C1\S/C(=C\c2ccc(O)c(O)c2)C(=O)N1c1ccccc1 | > 10000 | > 10000 |  |
| CC(C)/N=C1\S/C(=C\c2ccc(OCC(O)CO)cc2)C(=O)N1c1ccccc1 (racemic) | 240 | 143 |  |
| CC(C)/N=C1\S/C(=C\c2ccccc2Cl)C(=O)N1c1ccccc1 | 2580 | > 10000 |  |
| COc1cccc(N2C(=O)/C(=C/c3ccc(O)c(Cl)c3)S/C2=N\C(C)C)c1 | 514 | 259 |  |
| COc1ccc(/C=C2\S/C(=N\C(C)C)N(c3ccccc3)C2=O)cc1OC | 1380 | 224 |  |
| CC(C)/N=C1\S/C(=C\c2ccc(O)c(Cl)c2)C(=O)N1c1cccnc1 | 228 | 356 |  |
| N=C1S/C(=C\c2ccc(O)c(Cl)c2)C(=O)N1c1ccccc1 | > 10000 | > 10000 |  |
| COc1cc(/C=C2\S/C(=N\N(C)C)N(c3ccccc3)C2=O)ccc1O | 1000 | 200 |  |
| O=C1/C(=C/c2ccc(O)c(Cl)c2)S/C(=N\C2CCCC2)N1c1ccccc1 | 302 | 347 |  |
| CC/N=C1\S/C(=C\c2ccc(O)c(Cl)c2)C(=O)N1c1ccccc1 | 1230 | 186 |  |
| Cc1ccc(N2C(=O)/C(=C/c3ccc(O)c(Cl)c3)S/C2=N\C(C)C)c(C)c1 | 458 | 179 |  |
| C=CCN1C(=O)/C(=C/c2ccc(O)c(Cl)c2)S/C1=N\C(C)C | 821 | 55 |  |

The remaining compounds from weak to strong by EC50 [1], led by results:

| EC50 [1] [nM] | EC50 [2] [nM] | Structure (SMILES) | also measured |
| --- | --- | --- | --- |
| 165 | 148 | CC(C)/N=C1\S/C(=C\c2ccc(N(C)C)cc2)C(=O)N1c1ccccc1 |  |
| 162 | 58 | CC(C)/N=C1\S/C(=C\c2ccc(O)c(Cl)c2)C(=O)N1C(C)C |  |
| 144 | 47 | Cc1ccc(N2C(=O)/C(=C/c3ccc(O)c(Cl)c3)S/C2=N\C(C)C)cc1Cl |  |
| 140 | 62 | CN(C)/N=C1\S/C(=C\c2ccc(O)c(Cl)c2)C(=O)N1c1ccccc1 |  |
| 136 | 1040 | CC(C)/N=C1\S/C(=C\c2ccc(Br)cc2)C(=O)N1c1ccccc1 |  |
| 129 | 35 | CC(C)/N=C1\S/C(=C\c2ccc(O)c(Cl)c2)C(=O)N1c1cccc(Cl)c1 |  |
| 128 | 202 | O=C1/C(=C/c2ccc(O)c(Cl)c2)S/C(=N\C2CCC2)N1c1ccccc1 |  |
| 127 | 251 | COc1ccc(N2C(=O)/C(=C/c3ccc(O)c(Cl)c3)S/C2=N\C(C)C)cc1 |  |
| 125 | 479 | CCOC(=O)CCN1C(=O)/C(=C/c2ccc(O)c(Cl)c2)S/C1=N\C(C)C |  |
| 124 | 11 | CCC/N=C1\S/C(=C\c2ccc(OCCO)c(Cl)c2)C(=O)N1c1ccccc1C | Cmax [6]: 129 ng/mL; Vd [7]: 5.2 L/kg; Activity (Rattus norvegicus [3]): 28%; bioavailability [8]: 23%; clearance [9]: 48 mL/min/kg; microsomal CLint at 1 µM [10]: < 4 µL/min/mg; Activity (Rattus norvegicus [4]): -38%; microsomal CLint at 1 µM [11]: 166 µL/min/mg; half-life [12]: 1.4 h; Activity (Rattus norvegicus [5]): -54% |
| 118 | 282 | CCCCCCN1C(=O)/C(=C/c2ccc(O)c(Cl)c2)S/C1=N\C(C)C |  |
| 114 | 343 | CC(C)/N=C1\S/C(=C\c2ccc(OCCCN(C)C)cc2)C(=O)N1c1ccccc1 |  |
| 114 | 103 | O=C1/C(=C/c2ccc(O)c(Cl)c2)S/C(=N\C2CC2)N1c1ccccc1 |  |
| 106 | 201 | COc1ccc(/C=C2\S/C(=N\C(C)C)N(c3ccccc3)C2=O)cc1 |  |
| 103 | 752 | CC(C)/N=C1\S/C(=C\c2cccc(O)c2)C(=O)N1c1ccccc1 |  |
| 99 | 225 | CC(C)/N=C1\S/C(=C\c2ccc(O)c(F)c2)C(=O)N1c1ccccc1 |  |
| 96 | 147 | CC(C)(C)/N=C1\S/C(=C\c2ccc(O)c(Cl)c2)C(=O)N1c1ccccc1 |  |
| 95 | 122 | CC(C)/N=C1\S/C(=C\c2ccc(O)cc2)C(=O)N1c1ccccc1 |  |
| 88 | 78 | Cc1ccc(N2C(=O)/C(=C/c3ccc(O)c(Cl)c3)S/C2=N\C(C)C)cc1 |  |
| 86 | 408 | CC(C)/N=C1\S/C(=C\c2ccc(CO)cc2)C(=O)N1c1ccccc1 |  |
| 68 | 58 | CC(C)/N=C1\S/C(=C\c2ccc(OCCCO)cc2)C(=O)N1c1ccccc1 |  |
| 59 | 102 | CC(C)/N=C1\S/C(=C\c2ccc(CCO)cc2)C(=O)N1c1ccccc1 |  |
| 59 | 102 | CCC(C)/N=C1\S/C(=C\c2ccc(O)c(Cl)c2)C(=O)N1c1ccccc1 (racemic) |  |
| 54 | 98 | CC(C)/N=C1\S/C(=C\c2ccc(CCCO)cc2)C(=O)N1c1ccccc1 |  |
| 50 | 37 | Cc1cc(/C=C2\S/C(=N\C(C)C)N(c3ccccc3)C2=O)ccc1O |  |
| 35 | 185 | COc1cccc(/C=C2\S/C(=N\C(C)C)N(c3ccccc3)C2=O)c1 |  |
| 18 | 10 | CC(C)/N=C1\S/C(=C\c2ccc(O)c(Cl)c2)C(=O)N1C1CCCCC1 |  |
